Screening data as filed in PubChem.
APJ antagonist: blocks the human apelin receptor APJ; P35414; CHO-K1 APJ beta-arrestin complementation, luminescence; inhibition, % at 20 µM; 330,000 compounds, 0.32% hits; AID 2521;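 active = inhibition above about 40% at 20 µM, limit read from the data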;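 note: cells challenged with 10 nM apelin-13 agonist together with compound; plate controls were apelin-13 plus DMSO wells for no effect and DMSO wells lacking apelin-13 for full effect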
HTR2A ag: mouse HTR2A agonism via beta-arrestin recruitment | P35363 | CHO-K1 mHTR2A beta-arrestin complementation, luminescence; percent of 30 µM serotonin response | activation, % at 7.6 µM | 360,000 compounds, 0.66% hits | AID 624169;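 active = activation above a run cutoff, the mean activation of all tested compounds plus 3 SD, cut at about 14% in these data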;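 note: 0% = plate median of compound wells and 100% = 30 µM serotonin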
CXCR6 block: CXCR6 (human) receptor inhibition; O00574; AID 602244; CHO-K1 PathHunter CXCR6 beta-arrestin, luminescence; inhibition, % at 20 µM; 360,000 compounds, 0.36% hits; in the data active = inhibition above about 34%, passing the limit was not always enough;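 note: antagonist mode with CXCL16 agonist at 10 nM final; 0% = 10 nM CXCL16 with DMSO and 100% = unstimulated wells without agonist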
APJ ag: agonists of human APJ apelin receptor; P35414; CHO-K1 APJ PathHunter beta-arrestin, luminescence; 0% DMSO wells, 100% apelin; activation, % at 20 µM; 330,000 compounds, 0.11% hits;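 active = activation more than six SD over the plate average, tested at 20 µM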;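 note: 0% = DMSO alone and 100% = apelin-13 at 10 nM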
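Material: CHO-K1 APJ beta-arrestin complementation cell line; Input: cell density 1000 per well; Incubation: compound stimulation 90 min at 25 °C, detection 60 min; Signal: luminescence from split beta-galactosidase complementation, Galacton Star/Emerald II substrate; Controls: DMSO-only wells as negative, 10 nM Apelin-13 as positive control.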
CCR6 antag: CCR6 (human) receptor antagonism; P51684; CHO-K1 CCR6 PathHunter beta-arrestin, luminescence, CCL20-stimulated; inhibition, % at 20 µM; 340,000 compounds, 0.49% hits;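 active = compounds whose inhibition of the agonist-driven luminescence signal at 20 µM reaches about 50%, limit read from the data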;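 note: cells stimulated with CCL20 at 14 nM final; plate controls were DMSO with CCL20 for no effect and DMSO without agonist for full effect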
Target sequence (P51684 whole entry, looked up): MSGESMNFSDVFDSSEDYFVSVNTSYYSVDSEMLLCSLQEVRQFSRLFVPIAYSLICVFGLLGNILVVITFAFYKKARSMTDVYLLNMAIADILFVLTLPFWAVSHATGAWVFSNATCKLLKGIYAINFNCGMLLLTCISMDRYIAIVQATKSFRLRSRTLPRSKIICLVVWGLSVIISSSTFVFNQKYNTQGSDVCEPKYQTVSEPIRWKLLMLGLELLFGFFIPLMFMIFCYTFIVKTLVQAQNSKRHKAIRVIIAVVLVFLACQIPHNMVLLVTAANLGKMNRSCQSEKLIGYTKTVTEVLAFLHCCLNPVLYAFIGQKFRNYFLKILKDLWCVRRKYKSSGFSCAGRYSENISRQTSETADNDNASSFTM
EBI2 block: antagonists of human EBI2 receptor; 360,000 compounds, 0.81% hits; inhibition, % at 5 µM; EBI2 beta-arrestin recruitment, luminescence, 7a,25-OHC stimulated; P32249; AID 651636; in the data active = inhibition above about 38%;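 note: enzyme fragment complementation signal reports receptor beta-arrestin coupling in cells; 0% = agonist plus DMSO wells and 100% = wells without agonist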
EBI2 conf: EBI2 (human) antagonism, single concentration confirmation; AID 651997; inhibition, % at 5 µM; shares compounds with EBI2 block; EBI2 beta-arrestin luminescence, 7a,25-OHC antagonism; 2,400 compounds, 29% hits;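 active = inhibition of at least 50%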
EBI2 agonist: counter-screen for EBI2 antagonists: EBI2 agonist activity; shares compounds with EBI2 block; EBI2-expressing cells, agonist mode, luminescence, 60 min; 0% vehicle, 100% 7α,25-dihydroxycholesterol control; activation, % at 5 µM; 2,400 tested, under 10 active;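 active = activation of at least 50%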
bGal counter: inhibits E. coli beta-galactosidase, counter-screen for EBI2 antagonists; 2,400 compounds, 1% hits; shares compounds with EBI2 block; inhibition, % at 5 µM; purified beta-galactosidase, luminescent Galacton Star, 15 min; AID 652176;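 active = replicate-average signal at least 3 plate SD below neutral wells, shown as high inhibition, flagging enzyme-inhibiting false positives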;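 note: 0% = DMSO wells with enzyme and 100% = wells lacking enzyme; higher means stronger loss of beta-gal luminescence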
Starred values were filed as active, the others as inactive; / = no result shown. This is a sample that favours compounds with a hit; in the whole collection about 2.1% have one here.

SMILES	APJ antagonist	HTR2A ag	CXCR6 block	APJ ag	CCR6 antag	EBI2 block	EBI2 conf	EBI2 agonist	bGal counter
COc1ccc(NC(=O)c2ccc(CN3CCN(c4ccccc4)CC3)cc2)cc1	8	5	5	-1	-12	61*	23	2	8
O=C1C=C(Nc2ccc(Cl)cc2)CC(c2ccccc2)C1 (stereo unspecified)	6	-2	-2	-1	16	70*	55*	0	8
O=C(c1c(F)c(F)c(F)c(F)c1F)N1CCN(Cc2ccc3c(c2)OCO3)CC1	6	3	-10	-4	-2	-10	/	/	/
Cc1cc(C)c(S(=O)(=O)N2CCN(C(=O)c3ccc(-n4nc(C)c(Cl)c4C)cc3)CC2)c(C)c1	/	4	3	/	4	94*	68*	0	-11
CC[n+]1c(C)sc2c(C)cc(C)cc21	12	-3	-2	-1	9	1	/	/	/
Cn1nnc2c[n+](CC(=O)c3ccc4ccccc4c3)cc(Br)c21	-5	-3	3	2	-3	66*	67*	2	6
Cc1nc(SCc2nc3ccc(Br)cc3[nH]2)c2oc3ccccc3c2n1	-6	-3	12	-1	3	2	/	/	/
Cc1ccc(/C=C/C(=O)OCC(=O)NCCN2C(=O)CSC2=O)cc1	9	1	-4	-4	-8	56*	58*	2	0
O=C(O)c1ccc(OCc2cn3ccccc3n2)cc1	-19	9	-1	-5	-3	-8	/	/	/
COc1cc(C(=O)N2CCN(C(=O)c3ccccc3)CC2)cc(OC)c1OC	13	-3	-1	-1	-18	-1	/	/	/
CC(C)Sc1ccc(C(=O)Nc2ccc(F)cc2F)cn1	-8	-2	8	-1	13	45*	20	0	12
Cc1cccc(N(CC(O)CN2CCCC2)S(=O)(=O)c2ccccc2)c1 (stereo unspecified)	1	-4	5	-2	14	-2	/	/	/
Cc1cc(Cl)ccc1OCCCC(=O)NNC(=O)c1ccccc1O	5	-5	-3	6	8	11	/	/	/
CC(=O)/C(=N\Nc1ccccc1)Sc1cccc2cccnc12	15	-1	3	-4	10	17	/	/	/
O=C(NCc1ccc2c(c1)OCO2)C1CCN(C(=O)Nc2ccc(Cl)cc2)CC1	7	-1	-3	-5	9	46*	6	-1	-12
COc1cc(F)ccc1-c1csc(C(C)(O)c2ccc(F)c(F)c2)n1 (stereo unspecified)	/	5	-4	/	/	16	/	/	/
CC(=O)Nc1ccc(S(=O)(=O)N2CCC(C(=O)NCCc3c[nH]c4ccccc34)CC2)cc1	1	4	5	1	-1	49*	21	1	5
Cc1ccc(S(=O)(=O)NC(=O)Nc2ccc(F)c(F)c2)cc1	-18	-4	-6	-3	5	-2	/	/	/
Cc1cc(O)c(Sc2ccc(Cl)cc2)c(=O)[nH]1	6	-1	-9	1	0	-11	/	/	/
COc1ccc(CNC(=O)N2CCN(S(=O)(=O)c3ccc(C)cc3C)CC2)cc1	-11	2	-4	0	21	63*	39	-1	-17
O=C(CN1Cc2ccccc2C1=O)Nc1ccc2c(c1)OCCO2	-28	10	2	-1	-2	-10	/	/	/
CCNC(=O)c1ccc(C2SCC(=O)N2CCc2ccccc2)cc1 (stereo unspecified)	-5	-1	-4	-3	2	4	/	/	/
COc1cc(/C=C/c2ccc3cccc(O)c3n2)cc(Br)c1OC	21	-6	23	-6	34	10	/	/	/
Cc1ccc(OCC(=O)NNC(=O)CSc2nnc(-c3ccc(C)cc3)n2C)cc1	3	-2	-2	-4	2	75*	40	-1	3
C/C(=N\NC(=O)CCC(=O)Nc1ccc(C)c(C)c1)C1CC1	-12	1	-4	3	-12	7	/	/	/
SMILES	APJ antagonist	HTR2A ag	CXCR6 block	APJ ag	CCR6 antag	EBI2 block	EBI2 conf	EBI2 agonist	bGal counter
Cc1ccc(C)c(S(=O)(=O)N2CCN(C(=O)CSc3ccccc3)CC2)c1	3	-6	11	2	8	57*	62*	1	6
CC1(C(=O)NS(=O)(=O)c2cccc(Cl)c2)CCN1C(=O)CCc1cccs1 (stereo unspecified)	/	13	2	/	/	-5	/	/	/
COc1cc(/C=N/NC(=O)COc2ccc(Cl)cc2)ccc1OS(=O)(=O)c1ccc(C)cc1	-21	-6	-3	7	9	42*	5	-1	-6
COc1ccc([C@H]2CC(=O)C=C(C#CC(C)(C)C)C2)cc1	-12	4	-18	1	14	66*	67*	0	-11
Cc1cccc(C(=O)N2CCN(c3ccc([N+](=O)[O-])c(N4CCOCC4)c3)CC2)c1	11	1	-3	0	-5	13	/	/	/
Cc1ccc(NC2=CC(=O)CC(c3ccc(Cl)cc3)C2)cc1 (stereo unspecified)	1	-3	9	-2	1	82*	79*	-1	-8
CC(=O)c1cccc(NC(=O)COC(=O)c2ccccc2C)c1	-7	7	5	5	-2	-11	/	/	/
COC(=O)c1ccc2nc(-c3ccco3)c(Cc3ccc(OC)cc3C)n2c1	/	4	0	/	/	4	/	/	/
COc1ccc2c(c1)OCC(O)(c1ccccc1)C2=O (stereo unspecified)	/	0	9	/	-3	-6	/	/	/
CC1(C(=O)Nc2ccc3[nH]ncc3c2)CCN1C(=O)CC(c1ccccc1)c1ccccc1 (stereo unspecified)	/	-2	8	/	/	48*	13	0	-11
COc1ccccc1CNc1cc(CSc2ccc(Cl)cc2)nc(C)n1	-11	-8	14	-3	-1	49*	32	1	-1
O=C(Nc1ccc2c(c1)OCCO2)C(C1CC1)N1CCN(c2ccc(F)cc2)CC1 (stereo unspecified)	/	-5	1	/	/	-2	/	/	/
Cc1nc(CS(=O)(=O)c2ccccc2)cc(Sc2ccc(Cl)cc2Cl)n1	10	-5	3	-1	11	75*	53*	-1	8
COC(=O)C(=O)/C=C(\O)c1c(C)cc(C)cc1C	19	9	-6	-4	3	-7	/	/	/
